Series [1] can be described thus: Clearance in dog at 0.4 mg/kg, iv and 0.2 mg/kg, po. The format is ADME, organism-based, Canis lupus familiaris. To be noted: in vivo. Put shortly:
(§1)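 Dog pharmacokinetics from cassette (N-in-one) dosing of compounds as TFA salts: 0.4 mg/kg iv and 0.2 mg/kg po, n = 2 animals.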

Series [2] can be described thus: Volume of distribution at steady state in dog at 0.4 mg/kg, iv and 0.2 mg/kg, po. Format: ADME, organism-based, Canis lupus familiaris. To be noted: in vivo, read-out: Vdss. Put shortly:
as §1

The nature of series [3]: Half life in dog at 0.2 mg/kg, po. The format is ADME, organism-based, Canis lupus familiaris. More on the design: dose 0.2 mg/kg, route oral. The settings on record: in vivo. The method in brief: as §1
For series [4], the species on record is Oryctolagus cuniculus. As to the kind of experiment: Inhibition of thrombus formation in rabbit arteriovenous shunt thrombosis model. Format: functional, organism-based.
Series [5] can be described thus: Half life in human liver microsomes. The format is ADME, Microsome.
A short description of series [6]: Protein binding in human serum by equilibrium dialysis. Format: ADME, cell-free. The settings on record: read-out: PB (converted). For orientation: Equilibrium dialysis compares concentrations on both sides of a semipermeable membrane.
Series [7] in a line: (§2) Oral bioavailability in dog at 0.2 mg/kg, po. To be noted: in vivo. The format is ADME, organism-based, Canis lupus familiaris. Put shortly: as §1
Series [8] is described as follows: Aqueos solubility in saline. Format: ADME.
In series [9] the target is T1, Coagulation factor X (Oryctolagus cuniculus, UniProt O19045).
T1 sequence (O19045 whole entry): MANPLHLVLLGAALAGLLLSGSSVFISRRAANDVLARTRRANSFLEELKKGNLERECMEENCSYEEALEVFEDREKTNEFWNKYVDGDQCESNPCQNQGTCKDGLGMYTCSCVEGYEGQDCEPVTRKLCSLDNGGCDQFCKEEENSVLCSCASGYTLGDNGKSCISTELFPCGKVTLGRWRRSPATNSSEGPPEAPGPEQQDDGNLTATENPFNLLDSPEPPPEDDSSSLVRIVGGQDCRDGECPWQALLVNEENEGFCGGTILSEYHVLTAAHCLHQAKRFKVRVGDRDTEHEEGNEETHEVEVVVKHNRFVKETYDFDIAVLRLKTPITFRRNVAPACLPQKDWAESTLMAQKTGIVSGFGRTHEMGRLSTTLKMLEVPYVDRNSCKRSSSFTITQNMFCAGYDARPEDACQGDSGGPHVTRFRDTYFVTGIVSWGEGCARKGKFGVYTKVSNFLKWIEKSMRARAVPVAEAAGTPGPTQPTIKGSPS
The series is described as follows: Binding affinity to rabbit F10a.

In series [10] the test system is Canis familiaris. The series is described as §2. The format is ADME, organism-based, Canis lupus familiaris. To be noted: in vivo. The method in brief: as §1
In series [11] the target is Coagulation factor X (Homo sapiens, UniProt P00742). The series is described as follows: Binding affinity to human F10a.
The target in series [12] is Prothrombin (Homo sapiens, UniProt P00734). As to the kind of experiment: Inhibition of human thrombin.
Series [13] in a line: Apparent permeability across Caco-2 cells. The format is ADME, cell-based. The settings on record: human. Background: Caco-2 cells form a polarised layer with tight junctions and transporters.

Consider four compounds from ChEMBL document CHEMBL1137566 (J Med Chem, 2007).

Values after ≈ are worked out from the molar mass of the structure shown.

Coagulation factor X (Homo sapiens, UniProt P00742), sequence (P00742 41-179 limits assumed): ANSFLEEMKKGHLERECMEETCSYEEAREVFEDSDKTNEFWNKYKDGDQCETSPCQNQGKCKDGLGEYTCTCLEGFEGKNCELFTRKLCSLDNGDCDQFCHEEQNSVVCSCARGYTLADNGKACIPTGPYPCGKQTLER
Coagulation factor X (Homo sapiens, UniProt P00742), sequence (P00742 235-488 limits assumed): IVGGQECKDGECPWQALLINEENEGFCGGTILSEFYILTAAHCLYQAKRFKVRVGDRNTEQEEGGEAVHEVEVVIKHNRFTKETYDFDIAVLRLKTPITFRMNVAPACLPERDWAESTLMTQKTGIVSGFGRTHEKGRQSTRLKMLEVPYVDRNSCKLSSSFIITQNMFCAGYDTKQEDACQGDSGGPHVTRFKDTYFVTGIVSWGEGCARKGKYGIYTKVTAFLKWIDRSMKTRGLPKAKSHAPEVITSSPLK

A word on the half-life: it is how long it takes for the measured level to halve. A lower half-life goes with fast loss. What is called IC50 is the point on the concentration scale where inhibition reaches its midpoint. In series [1], `Nc1noc2ccc(-n3nc(C(F)(F)F)c4c3C(=O)N(c3ccc(-c5ccccc5CN5CC[C@@H](O)C5)cc3)CC4)cc12` had a clearance of 5.83 mL/min/kg. Moreover, in [2], the Vd turned out to be 1.6 L/kg. Further, the half-life in series [3] was 5.1 h; in series [5] it was 0.7 h. In series [4], this compound displayed an IC50 of 0.14 µM. In addition, in series [6], the fraction unbound is 0.03.

As usually defined, the bioavailability is dose-corrected exposure relative to a reference, in per cent. The low end stands for poor availability, the high end for good availability. The term solubility denotes how much of the substance goes into solution per volume. The low end stands for a poorly soluble substance, the high end for a readily soluble substance. The Ki is the dissociation constant of the complex between target and ligand, obtained from inhibition or displacement. Consider `COc1ccc(-n2nc(C(N)=O)c3c2C(=O)N(c2ccc(N4CCCCC4=O)cc2)CC3)cc1` [APIXABAN], for which the clearance in series [1] was 0.333 mL/min/kg. The Vd in [2] amounted to 0.2 L/kg. The same compound showed a half-life in series [3] of 5.8 h. The same compound came in with a bioavailability in series [7] of 58%. In series [4], this compound gave an IC50 of 0.329 µM. Also, the solubility in [8] turned out to be 50 µg/mL (≈ 109 µM). This compound also returned a Ki in [9] of 0.00017 µM.

`CN(C)Cc1nccn1-c1ccc(NC(=O)c2cc(C(F)(F)F)nn2-c2ccc3onc(N)c3c2)c(F)c1` [RAZAXABAN]: the Vd in series [2] was 3.4 L/kg. For the same compound, the half-life in [3] was 5.3 h; in [5] it was 0.633 h. Also, the F in series [10] came to 84%. The fraction unbound in [6] was 0.09.

By Papp is commonly meant the rate of passage across a membrane or cell layer, normalised by area and donor concentration. For the compound `COc1ccc(-n2nc(C(N)=O)c3c2C(=O)N(c2ccc(N(C)C(C)=O)cc2)CC3)cc1`, the inhibition constant Ki in series [11] was 0.00061 µM; in series [12], 2.52 µM; in series [9] it was 0.0026 µM. Also, the clearance in series [1] was 46.7 mL/min/kg. Further, the Vd in series [2] is 1.7 L/kg. In addition, the half-life in series [3] is 0.7 h. In series [7], this compound showed a bioavailability of 56%. Moreover, the apparent permeability coefficient (Papp) in series [13] is 2.5 ×10⁻⁶ cm/s.
